Data on 8 molecules can be found in ChEMBL document CHEMBL1135442, “6-Chloropyridazin-3-yl derivatives active as nicotinic agents: synthesis, binding, and modeling studies” (J Med Chem, 2002).

pKi: −log10 of the molar value.

The test in a line: Inhibition of [3H]cytisine binding to rat cerebral cortical membrane neuronal Nicotinic acetylcholine receptor. The method, boiled down:
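Rat cerebral cortical membranes, thawed, washed, resuspended in Tris-HCl 50 mM buffer with NaCl 120, KCl 5, MgCl2 1, CaCl2 2.5 mM (pH 7.4 at 4 °C), centrifuged 45000g 20 min. 150-200 µg protein incubated with 0.7 nM [3H]-(-)-cytisine and varied test concentrations, 75 min at 4 °C, triplicate. Nonspecific binding defined with 10 µM (-)-nicotine. Ki values reported.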
With `C[N+]1(C)C2CCC1CN(c1ccc(Cl)nn1)C2`, the pKi is 8.64. With `Clc1ccc(N2CCNCC2)nn1` the figure was 7.49; with `CN1C2CCC1CN(c1ccc(Cl)nn1)C2`, 7.41.

On to `C[N+]1(C)CCCN(c2ccc(Cl)nn2)CC1`, for which the pKi is 6.92. With `Clc1ccc(N2CC3CCC(C2)N3)nn1` the figure was 8.39; with `CN1CCCN(c2ccc(Cl)nn2)CC1`, 6.66; with `CN1CCN(c2ccc(Cl)nn2)CC1`, 7.85.

In turn, `Clc1ccc(N2CCCNCC2)nn1` gave a pKi of 8.82.

A word on the pKi: it is the Ki on a negative log10 scale, so that one unit is a factor of ten.
